For the data set, the system named is MS2 coat protein. The data set is described as follows: apparent Kd, MS2 coat protein; higher = weaker binding; RNA-MaP array; FMN 200 µM where present. A digest of the protocol:
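Green signal from SNAP-549-labelled MS2 coat protein was normalised to red-channel RNA signal and to the median Fmax of control clusters. The protein was titrated from 0.7 or 1.5 nM, doubling to 3 µM, without and then with constant ligand, over designs transcribed by stalled E. coli RNA polymerase on Illumina sequencing-chip clusters, in 100 mM Tris-HCl pH 7.5, 80 mM KCl, 4 mM MgCl2, BSA, DTT, yeast tRNA and Tween-20. The apparent Kd is the median of filtered per-cluster binding-curve fits.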

The mark [1] stands for this setting: designed as: OFF switch for flavin mononucleotide, no ligand.
[2] abbreviates: ligand present: flavin mononucleotide, designed as: OFF switch for flavin mononucleotide.
[3] abbreviates: designed as: ON switch for flavin mononucleotide, no ligand.
[4] abbreviates: ligand present: flavin mononucleotide, designed as: ON switch for flavin mononucleotide.

The record followed here is the EternaBench riboswitch data.

By apparent Kd is commonly meant a dissociation constant that holds for the conditions of the assay.

Turning to “UUAGAAAGGUUAGGAUAUUAAUUAUUGUAUAGUAUGAUCUACAUGAGGAUCACCCAUGUUAAAUAUAAGAAGGAACGUUAGAUU”, the “apparent Kd” value is 57.1 nM under setting [1] and 54.8 nM under setting [2]. The matching figures for “GGUUGGCGAGGAUAUACAUGAGGAUCACCCAUGUGGUCCUGUGGCUGGUCUUAACUUUGUAGAAGGCGCGGGUC”: 66 nM and 82.8 nM.

With “UCUACAUAAAUUCAUCAAUACAGAAAGGAUAUGAAAUACAUGAGGAUCACCCAUGUUCAUGGGAAUUAGAAGGUUCAAUUAGCU”, the “apparent Kd” value came out at 220 nM under setting [1] and 137 nM under setting [2]. On the same counts, the results for “GGCCCGGGAGGAUAUACAUGAGGAUCACCCAUGUGCUUCGGCUUGAUCAAGUUGAAGUGUAGAAGGCCCGGGCC” are 14.2 nM and 21 nM.

As to “UAGUGCGUUAGAGGAUAUUCUAAAAUAAAAUAAAAGACAUGAGGAUCACCCAUGUAUGUACAUGGGAAGAAGGCUGAUGUGCUA”, the “apparent Kd” value stood at 438 nM under setting [3] and 51.4 nM under setting [4]. The matching figures for “AAUGUGUGUCGAGGAUAUAUUAUAUGACAACAAACACAUACAUGAGGAUCACCCAUGUCCCAUGUAUAGAAGGCGAUGUGUGUG”: 130 nM and 174 nM. For “GAUUAACAUGAGGAUCACCCAUGUGUGAAUAUGGGAGGAUAUACGUGGACCGUAGUCCGCGUAGAAGGCCUAAUUG”, the “apparent Kd” value by setting is: under setting [3], 279 nM; under setting [4], 46.1 nM.

On to “AUCAGCUCGUCAGGAUAUACGUCACUGCCUCAGCAGUGUGGUAAGAUCACAUGAGGAUCACCCAUGUAGAAGGGACGAGCUGAU”, for which the “apparent Kd” value under setting [1] worked out at 15.5 nM and the “apparent Kd” value under setting [2] was found to be 299 nM.

For the sequence “CUCUUGGCAGGAUAUGCAAUUUUAGACAUGAGGAUCACCCAUGUGAUCAUUCCAUAUUAUGCAGAAGGGCCUAAAC”, the “apparent Kd” value under setting [1] was determined as 48.2 nM and the “apparent Kd” value under setting [2] was 320 nM. For “GUCCACAUGAGGAUCACCCAUGUGAGAAGGUUGGUUUUGUUGAGGUAGUGGUUUGCCUUGGUGGUAGAGGAUAUUGAUGGGUUA”, the “apparent Kd” value runs as follows: under setting [1], 7.7 nM; under setting [2], 7.33 nM. The matching figures for “GUCGAGUGAGGAUAUGGUGAGUAGUGCCAGAGCGCUGCUCACCAGAAGGCACAUGAGGAUCACCCAUGUAUGUC”: 12.9 nM and 20.8 nM. On to “GGUCGUCAGAUUAACAUGAGGAUCACCCAUGUCUUUUGACAUGAGGAUAUGGAUCCUAAUUGGAUCCAGAAGGCAUGGACGACC”, for which the “apparent Kd” value stood at 1170 nM under setting [3] and 104 nM under setting [4]. With “CGUGUUGACGAAGGAUAUGGAUACAUGAGGAUCACCCAUGUAUAUUUUGUGAUCAAGUUUAAGAUCCAGAAGGUCGUUGACACG”, the “apparent Kd” value under setting [1] turned out to be 77.6 nM and the “apparent Kd” value under setting [2] was 131 nM. On to “AUGUCUUAGUAGAAGGGACAUCGGCUGGUAAGCAUCAUCUCCUUCUCACAUGAGGAUCACCCAUGUCAGGAUAUACUAAGAUAC”, for which, under setting [2], the “apparent Kd” value worked out at 38.5 nM. For the sequence “UCGGCGCGAGGAUAUGCGGUUGCUUGGUAGGGUCGGAGCGUACAUGAGGAUCACCCAUGUAGAAGGCGCGCCGC”, the “apparent Kd” value under setting [1] is 18.8 nM and the “apparent Kd” value under setting [2] stood at 25 nM. The matching figures for “UAUUAUAUGGAGAAGGACAUGAGGAUCACCCAUGUCGCCGGGCCCGGGAAACCGGGCCCGGCCAUGUAGGAUAUCCGUAUGGUA”: 6 nM and 7.96 nM.

For “AACGCGGAAAUCGCAAUACAUGAGGAUCACCCAUGUAGAUCGCAGGAUAUGGUCUAGUCAGUGGUCCAGAAGGGUGAUCAGAAC”, the “apparent Kd” value is, setting by setting: under setting [3], 125 nM; under setting [4], 74.5 nM. In the case of “UUUUUACAUGAGGAUCACCCAUGUGAGGAUAUGGAUUCGCUGGCCGUAGCCAGUGGAUCCAGAAGGCGCGUGAU”, the “apparent Kd” value runs as follows: under setting [1], 90 nM; under setting [2], 175 nM. The matching figures for “AGAAAACAUGAGGAUCACCCAUGUGAGGAUAUCGAUGUCCAAGGCCGGGUGCGGGACUCGAGAAGGCACUUGGG”: 75.5 nM and 38.7 nM.

In the case of “GCGUCAGAAUUAAUUGUGACAGACAGAAGGCAAUAGUAUGUGUCCGACAUGAGGAUCACCCAUGUUGAGGAUAUGUCUUGACGC”, the “apparent Kd” value runs as follows: under setting [1], 4.76 nM; under setting [2], 5.87 nM. Consider “GUCAGCUCGUCAGGAUAUACAUGAGGAUCACCCAUGUGAUCAAUAGCAGCUUCGGCUGCAUUAAUGUAGAAGGGACGAGCUGAU”, for which the “apparent Kd” value worked out at 267 nM under setting [1] and 69.2 nM under setting [2].

For the sequence “AGAAAGUGAGGAUAUACAUGAGGAUCACCCAUGUAGAACGAGAGUUAUAAAAAUGGAAGUAGAAGGCGCAAAAG”, the “apparent Kd” value came to 37.1 nM under setting [1] and 37.2 nM under setting [2]. On the same counts, the results for “UGACUAAAUGAAGGAUAUCUAAGCAUAAACCUGAGAGAAGGUCAUUUUUACAUGAGGAUCACCCAUGUUGUGAUUAAUGGGUCA” are 88.7 nM and 137 nM. Take “ACUGACAUGAGGAUCACCCAUGUCUUGAAUAGGUCAAAUUCACAGGAUAUGCGCUCGGCCAAGGCGCAGAAGGGUGAUGCAAUG”: the “apparent Kd” value reads like this: under setting [3], 57.9 nM; under setting [4], 11.1 nM. Regarding “AAUAAACAUGAGGAUCACCCAUGUCAGGAUAUCCUAAAUAAAAAAAUAUAAAGAAGAAGGAGAAGGGACUAAAA”, the “apparent Kd” value by setting is: under setting [1], 111 nM; under setting [2], 120 nM. With “UACAUGAGGAUCACCCAUGUUUUGUCGUGUAUGGUAUUUAUCUAGGAUAUCAAUUUAGUUAAUUAUGAGAAGGAGAAUAUUAAU”, the “apparent Kd” value reads like this: under setting [1], 39.1 nM; under setting [2], 39 nM. As to “UUAUUAUUUAUAGGAUAUUGAUGUUUGCUAGUACAAGAAGGAUAAACAUGAGGAUCACCCAUGUAGUUUAAGGUUAGUUUGUUU”, the “apparent Kd” value under setting [3] was found to be 38.1 nM and the “apparent Kd” value under setting [4] turned out to be 39.4 nM. With “AAGAAGUGAGGAUAUACGCGAACAAAAAAAAAAAAGAAAGCGUAGAAGGCACAUGAGGAUCACCCAUGUCCAAA”, the “apparent Kd” value under setting [1] was found to be 27.2 nM and the “apparent Kd” value under setting [2] was determined as 36.3 nM. On the same counts, the results for “ACAUAAUACGAGAAGGGAGUACAUGAGGAUCACCCAUGUGCUCAGGUGUACUCAGGAUAUCGGCUGACGCAAGGUUCAGGGAAU” are 11.6 nM and 94.3 nM. As to “GUGGUCAGACAUGAGGAUCACCCAUGUGGAAUAAAUAAGGGUUAGGAUAUGCAAUAUAGGAUAUAGCAGAAGGGAUGGUUGGUG”, the “apparent Kd” value by setting is: under setting [3], 128 nM; under setting [4], 173 nM.

Consider “UAUGUAUUCGUAGGAUAUCCGUCGAGACCGUGUGGAGAAGGACGAACAUGAGGAUCACCCAUGUAUCAUGGUGUAGACAAUUUU”, for which the “apparent Kd” value by setting is: under setting [1], 47.4 nM; under setting [2], 186 nM. The matching figures for “GCCGUACAUGAGGAUCACCCAUGUCAGGAUAUUUAGCACUCGGAAUUUCCGAGAGGUCAAAGAAGGGACAUUGC”: 17.5 nM and 26.9 nM. The matching figures for “CCUUUGUCAGGAUAUCAGAACACGCCCGUAGGGAGUGCAAAUGAGAAGGGACAUGAGGAUCACCCAUGUACAGA”: 33.2 nM and 114 nM.

For “UGGAUGGUAUGAGGAUAUGCGCGUGAAACGCGCGCAGAAGGCAUGUCAAUAGACAUGAGGAUCACCCAUGUAUUAUCCAUCCAA”, the “apparent Kd” value was found to be 258 nM under setting [3] and 15.8 nM under setting [4]. Take “GAGUGGAAGGCCGCUACAUGAGGAUCACCCAUGUGCUAAGCACAGGAUAUCGCGCGGACCCGGCGCGAGAAGGGUGACGGCCUG”: the “apparent Kd” value was determined as 463 nM under setting [3] and 268 nM under setting [4]. Consider “UUUUAGGCAGGAUAUACAUGAGGAUCACCCAUGUAAAUUUUUCGUUUAACUUGAAUGUGUAGAAGGGCCAUAUU”, for which the “apparent Kd” value by setting is: under setting [1], 20.5 nM; under setting [2], 21.4 nM. In the case of “UCUUACUGAGGAUAUACUUAGAUUUACAUGAGGAUCACCCAUGUUCCUCUAUGUAUAUAUGUAGAAGGCAGAAGUU”, the “apparent Kd” value reads like this: under setting [1], 25.4 nM; under setting [2], 158 nM. The matching figures for “UAUGUAUCCUCGGGAUCCACAUGAGGAUCACCCAUGUAGACUCAGGAUAUCCAAUGCGUUGACAGGGAGAAGGGAGUUCGCAUG”: 44.2 nM and 36.2 nM.

As for “GUAGCAAUCGGAGGAUAUUCAUGAAACAUGAGGAUCACCCAUGUUAAUUUGGGAGAAGGCCGAUUGCUACAAGAGCGAAAGCUC”, the “apparent Kd” value under setting [3] was found to be 8.14 nM and the “apparent Kd” value under setting [4] stood at 5.35 nM.

In the case of “GGGUCACAUGAGGAUCACCCAUGUGAGGAUAUGAUACUAUGUACUUCGGUACAUAGUAUCAGAAGGCACAUCCC”, the “apparent Kd” value was determined as 19.2 nM under setting [1] and 35.7 nM under setting [2]. As for “AAGAAACAUGAGGAUCACCCAUGUAAGAUAAACACAGGAUAUGCGAAUAAAAUAAAUAAAGCAGAAGGGUGAAGAA”, under setting [4], the “apparent Kd” value turned out to be 16.7 nM. For “AAUAACAGAGGAUAUACUGUUUUAUGUGUUUGUUAUUUUGAACAUGAGGAUCACCCAUGUAGAAGGCUGAUUAA”, the “apparent Kd” value runs as follows: under setting [1], 41.2 nM; under setting [2], 38.2 nM. In the case of “UUAUAUAGAGUGAGGAUAUGCUGGUCCUUGGAUCAGCAGAAGGCACAUGAGGAUCACCCAUGUAAAAUAAUAUU”, the “apparent Kd” value under setting [1] stood at 24.2 nM and the “apparent Kd” value under setting [2] was 41.1 nM.

For “GCUACCAAAGAAGCCAACAUGAGGAUCACCCAUGUAUGUUGGUAGGAUAUCGUAUGCAAAGCAUACGAGAAGGGCUAAGGUAGC”, the “apparent Kd” value stood at 98.8 nM under setting [3] and 116 nM under setting [4]. Consider “AAUUUACAGGUAGGAUAUACAUGAGGAUCACCCAUGUAAUCAUAUGAUAUUUUUUUUGUAUGAGUGUAGAAGGACCAAAUAAAA”, for which the “apparent Kd” value under setting [1] was 9.75 nM and the “apparent Kd” value under setting [2] amounted to 8.48 nM. In the case of “UGGGUUGUUGUGAGGAUAUACUGUUUGUUUUGUUUGUAGAAGGUACAUGAGGAUCACCCAUGUUGGUUGUGGUU”, the “apparent Kd” value came to 262 nM under setting [1] and 228 nM under setting [2].

With “UUGGACGUCGUAGGAUAUGUAGGAUAUUCCUACAUGAGGAUCACCCAUGUUGACAUGGAAGAAGGACAUAAGGACGAUGUCCAU”, the “apparent Kd” value is, setting by setting: under setting [3], 27.4 nM; under setting [4], 4.15 nM. On the same counts, the results for “AAUAAUUAGUAAGGAUAUACUAGCGAUUAGCUUGUAGAAGGUACAGUCUUAUGUAUAACAUGUUAACAUGAGGAUCACCCAUGU” are 68.9 nM and 29.3 nM.
